Measured values from the array DNA melting data of Ke et al. (doi:10.1101/2024.01.08.574731).

What was measured:
[1] = folding enthalpy; higher = less favourable; fluorescence melt of hairpins on a sequencing array, two-state fit; settings: sodium 0.088 M
Method in brief: (§1)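 Cy3 fluorescence of library hairpins on a sequenced MiSeq flow cell, with annealed Cy3 and quencher oligos, was imaged in 50 mM Na-HEPES pH 8.0, 25 mM NaCl in 2.5 °C steps up to 60 °C. Signals were normalised to pre-quench Cy3 and to control variants. Melting temperature and folding enthalpy came from bootstrapped two-state fits, inverse-variance combined over four replicates. Fitted temperatures were raised by 9.35 °C to match UV melts.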

[2] = melting temperature; fluorescence melt of hairpins on a sequencing array, two-state fit, raised by 9.35 °C to match UV melts; settings: sodium 0.088 M
Method in brief: as §1

Sequence | folding enthalpy [1] | Tm [2]
GGCGGTCGAAAGACAGCC (((.(((....))).))) | -35 kcal/mol | 67.7 °C
GGCGGTGGAAACACCACC ((.((((....)))).)) | -27.5 kcal/mol | 53 °C
GGCGGTTCGAAAGAAGCC (((..(((....)))))) | -16.6 kcal/mol | 41 °C
GGCGTACGAAAGTAAGCC (((.(((....))).))) | -35.1 kcal/mol | 59.3 °C
GGCGTAGAAATACGCC ((((((....)))))) | -37.5 kcal/mol | 66.1 °C
GGCGTAGGAAACTGTGCC (((..((....))..))) | -27 kcal/mol | 39.4 °C
GGCGTCGAAAGACCGCC ((((((....))).))) | -34.5 kcal/mol | 60.5 °C
GGCGTCGAAAGACGGGCC ((((((....)))..))) | -12.7 kcal/mol | 52 °C
GGCGTCGGAAACGACACC ((.((((....)))).)) | -30.1 kcal/mol | 53.9 °C
GGCGTGGCGAAAGCCGCC (((..(((....)))))) | -16.4 kcal/mol | 66.7 °C
GGCGTGGGAAACCATGCC (((.(((....))).))) | -44.5 kcal/mol | 61.4 °C
GGCGTGGGAAACCGCGTC (.((.((....)).)).) | -27.4 kcal/mol | 52.2 °C
GGCGTGTCGAAAGACGCC (((..(((....)))))) | -23.6 kcal/mol | 58.7 °C
GGCGTTCGAAAGAAAGCC (((.(((....))).))) | -34.1 kcal/mol | 56.8 °C
GGCTAAGGAAACTTAGTC (.(((((....))))).) | -36.7 kcal/mol | 42.4 °C
GGCTACCGAAAGGTTGCC (((.(((....))).))) | -35.5 kcal/mol | 63 °C
GGCTACGAAAGTACCGCC ((((((....)))..))) | -23.1 kcal/mol | 48.4 °C
GGCTACGAAAGTACGGCC ((((((....)))..))) | -23.9 kcal/mol | 46.5 °C
GGCTACGAAAGTAGCGCC ((((((....)))..))) | -9.93 kcal/mol | 55.7 °C

Sequence | folding enthalpy [1] | Tm [2]
GGCTACGCGAAAGCGGCC (((..(((....)))))) | -17.2 kcal/mol | 56.9 °C
GGCTACGGAAACATAGCC (((((.(....).))))) | -28.8 kcal/mol | 43.8 °C
GGCTACGGAAACGTAACC ((.((((....)))).)) | -26.2 kcal/mol | 42.1 °C
GGCTAGGCGAAAGCCGCC (((..(((....)))))) | -15 kcal/mol | 60.8 °C
GGCTAGGGAAACCTGGCC (((.(((....))).))) | -44.8 kcal/mol | 55.5 °C
GGCTAGGGAAACTTAGCC (((((.(....).))))) | -37.1 kcal/mol | 49.4 °C
GGCTATACGAAAGTAGCC (((..(((....)))))) | -32.6 kcal/mol | 48.7 °C
GGCTCACGAAAGTGGCC (((.(((....)))))) | -26.3 kcal/mol | 56.6 °C
GGCTCAGGAAACCGAGCC (((((.(....).))))) | -49.1 kcal/mol | 54.5 °C
GGCTCATCGAAAGATGCC (((..(((....)))))) | -13.3 kcal/mol | 37.5 °C
GGCTCCGAAAGGAACGCC ((((((....)))..))) | -21 kcal/mol | 50.5 °C
GGCTCCGAAAGGAAGGCC ((((((....)))..))) | -29.7 kcal/mol | 52.6 °C
GGCTCCGAAAGGACGCC ((((((....))).))) | -29.1 kcal/mol | 59.9 °C
GGCTCCGCGAAAGCGGCC (((..(((....)))))) | -8.55 kcal/mol | 41.4 °C
GGCTCGCCGAAAGGCGCC (((..(((....)))))) | -6.98 kcal/mol | 35.7 °C
GGCTCGGGAAACCGAACC ((.((((....)))).)) | -29.7 kcal/mol | 48.8 °C
GGCTCTACGAAAGTAGCC (((..(((....)))))) | -17.1 kcal/mol | 40.1 °C
GGCTCTCCGAAAGGAGCC (((..(((....)))))) | -15 kcal/mol | 49 °C
